Screening data (PubChem BioAssay)
TRPC6 inh: blocks the mouse TRPC6 cation channel; Q61143; HEK293-TRPC6, membrane potential dye, ACh-evoked depolarization; stronger effect = lower value; B-score at 10 µM; 1.1% of 310,000 active; AID 2553;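 active = B-score under library mean minus 3 SD, initial fluorescence not abnormally high, positive integrated signal ratio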;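 also: B-score derived from integrated fluorescence ratio over the kinetic read; more negative B-score means stronger inhibition of depolarization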
Target sequence (Q61143 whole entry, looked up): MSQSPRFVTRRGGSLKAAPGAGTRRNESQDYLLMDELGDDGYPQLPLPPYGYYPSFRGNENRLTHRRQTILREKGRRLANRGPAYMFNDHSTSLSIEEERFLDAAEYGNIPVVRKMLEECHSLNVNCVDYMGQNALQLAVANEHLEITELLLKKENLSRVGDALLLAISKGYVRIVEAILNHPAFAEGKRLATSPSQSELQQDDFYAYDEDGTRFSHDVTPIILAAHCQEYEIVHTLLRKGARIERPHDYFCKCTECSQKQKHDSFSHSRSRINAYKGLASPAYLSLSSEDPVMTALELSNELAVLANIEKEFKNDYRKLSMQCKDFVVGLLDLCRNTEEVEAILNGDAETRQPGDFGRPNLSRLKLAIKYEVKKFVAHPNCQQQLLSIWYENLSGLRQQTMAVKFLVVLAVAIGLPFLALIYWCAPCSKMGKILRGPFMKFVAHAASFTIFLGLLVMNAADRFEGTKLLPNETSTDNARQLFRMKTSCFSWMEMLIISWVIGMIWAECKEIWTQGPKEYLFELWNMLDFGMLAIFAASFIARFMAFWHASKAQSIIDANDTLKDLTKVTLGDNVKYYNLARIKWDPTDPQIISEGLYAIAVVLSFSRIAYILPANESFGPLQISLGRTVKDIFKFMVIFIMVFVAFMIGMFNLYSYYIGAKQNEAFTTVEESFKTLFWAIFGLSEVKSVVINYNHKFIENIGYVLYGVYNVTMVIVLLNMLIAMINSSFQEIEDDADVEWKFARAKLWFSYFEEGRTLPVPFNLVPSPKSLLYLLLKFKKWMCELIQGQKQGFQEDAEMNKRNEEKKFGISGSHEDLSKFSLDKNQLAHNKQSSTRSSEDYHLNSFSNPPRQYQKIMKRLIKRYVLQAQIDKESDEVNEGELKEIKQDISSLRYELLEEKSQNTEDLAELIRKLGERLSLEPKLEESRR
TRPC4 agonist: opens the mouse TRPC4 cation channel; Q9QUQ5; HEK293 TRPC4beta/mu-opioid, Fluo4 calcium fluorescence; stronger effect = higher value; B-score at 10 µM; 0.49% of 310,000 active; AID 2237;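 active = B-score above 5 SD of library B-scores, and initial fluorescence ratio not above library mean plus 5 SD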;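 also: positive B-score marks a calcium rise read as TRPC4 activation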
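Incubation: 45 min room-temperature Fluo4 loading, 110 s read / System: HEK293 cells stably co-expressing mouse TRPC4beta and mu-opioid receptor / Signal: Fluo4 fluorescence, kinetic / Control set: buffer (low) and maximal DAMGO (high) / Measure: integrated baseline-normalised fluorescence ratio, converted to per-well B score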
TRPC6 act: mouse TRPC6 channel activation. Q61143. HEK293-TRPC6 membrane potential dye fluorescence; stronger effect = higher value. B-score at 10 µM. 0.13% of 310,000 active. AID 2550;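 active = B-score of the integrated fluorescence ratio above library mean plus 3 SD, and starting fluorescence ratio within library mean plus 5 SD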;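 also: higher score means more depolarization so channel activation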
TRPC4 inh: TRPC4 (mouse) channel inhibition. Q9QUQ5. HEK293 TRPC4beta/mu-opioid, DAMGO-evoked Fluo4 calcium flux; stronger effect = lower value. B-score at 10 µM. 0.39% of 300,000 active;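 active = B-score over 3 SD under the library average, no early fluorescence shift, positive overall ratio signal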
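Assay system: Stable TRPC4beta/mu-opioid receptor HEK293 cells | Reagent: DAMGO in two steps, submaximal then maximal | Compound dosing: Single concentration per test compound | Signal: Fluo4 Ca2+ flux fluorescence | Evaluation: Per-well B score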
TRPC4 potent: TRPC4 (mouse) allosteric potentiation | B-score at 10 µM | 0.42% of 310,000 active | HEK293 TRPC4beta/mu-opioid, DAMGO EC20, Fluo-4 Ca2+ flux; stronger effect = higher value | Q9QUQ5;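 active = B-score of calcium response area above 5 SD of library B-scores, with initial fluorescence ratio within 5 SD of library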
A number is an active result; - = inactive. An excerpt weighted towards active compounds, which were near 2.3% of everything screened.

SMILES	TRPC6 inh	TRPC4 agonist	TRPC6 act	TRPC4 inh	TRPC4 potent
COc1ccc(CN2CCN(Cc3ccc(C)cc3)CC2)c(OC)c1	-	-	-	-	-
CCCC(=O)Nc1c(-c2ccccc2)c(=O)c(C)nn1-c1ccc(Cl)cc1	-	78	-	-	-
COC(=O)CSc1nnc2n(C3CCCCC3)c(=O)c3c4c(sc3n12)CCCC4	-	-	-	-6	-
COc1ccc(N2CCN(C(=O)c3ccc(N(C)S(=O)(=O)c4ccc(C)cc4)cc3)CC2)cc1	-	44	-	-	38
CN1CCN(c2cc3c(c4c2[nH]c2ccccc24)C(=O)CC(C)(C)C3)CC1	-	79	-	-	-
O=C(COC(=O)c1ccc(O)cc1O)Nc1ncc(Cl)cc1Cl	-	-	-	-	-
CCCN1CCc2c(sc(NC(=O)CCS(=O)(=O)c3ccccc3)c2C(=O)OC)C1	-	-	-	-	-
Cc1cc(C(=O)Cn2nnc3ccccc3c2=O)c(C)n1-c1ccccc1F	-	-	-	-	14
CCCN1CCN(C(c2cc3cc4c(cc3[nH]c2=O)OCO4)c2nnnn2C(C)(C)C)CC1 (stereo unspecified)	-	-	-	-	-
COc1ccc(C(CNc2ncnc3sc(C)c(C)c23)N(C)C)cc1 (stereo unspecified)	-	236	-	-	-
O=C(O)C1C2C=CC(C2)C1C(=O)Nc1ccc2c(c1)OCCO2 (stereo unspecified)	-	-	-	-	-
Cc1cc(NCc2ccccc2)nc2ccccc12	-	51	-	-7	-
COc1cccc(C2=NN(C(=O)c3ccco3)C(c3ccco3)C2)c1 (stereo unspecified)	-	-	-	-6	-
CCOC(=O)C1(Cc2cccc(F)c2)CCN(Cc2cnn(CC)c2)CC1	-	125	-	-	-
CC[C@H](NC(=O)c1c(C)c(-c2ccccc2)nc2ccccc12)c1ccccc1	-	-	13	-	-
CN(C)c1ccc(C(C(=O)NCC2CCCO2)N(Cc2ccccc2)C(=O)c2snc(C(N)=O)c2N)cc1 (stereo unspecified)	-	-	-	-	-
COc1ccc(OCCCC(=O)Nc2cc(Cl)ccc2-n2cncn2)cc1	-	-	-	-	-
CC1CCc2c(sc3ncnc(SCC(=O)Nc4ccc(C(=O)O)cc4)c23)C1 (stereo unspecified)	-	-	-	-6	-
O=C(OCCN1CCN(c2ncc(C(F)(F)F)cc2Cl)CC1)c1ccc(F)cc1	-	-	-	-	10
[O-]C1=N/[N+](=C/c2ccccc2Cl)CC1	-	-	-	-	-
N#CCCn1cc(C(=O)Nc2ccccn2)c(-c2ccccc2)n1	-	-	-	-	-
CCC(C)Sc1ccc([C@H]2N[C@@](CC(C)C)(C(=O)OC)[C@H]3C(=O)N(C)C(=O)[C@@H]23)cc1 (stereo partly specified)	-	-	-	-	-
CCn1c(SCC(=O)NC2CC2)nnc1-c1ccc(F)cc1	-	-	-	-	-
CN(C)CCOc1ccc2ccccc2c1	-	-	-	-	16
CCOC(=O)C1(CCCc2ccccc2)CCN(Cc2cn(CC)nc2C)CC1	-	124	-	-	-
SMILES	TRPC6 inh	TRPC4 agonist	TRPC6 act	TRPC4 inh	TRPC4 potent
NC(=O)c1nsc(C(=O)N(Cc2ccc(F)cc2)C(C(=O)NCC2CCCO2)c2ccc(F)cc2)c1N (stereo unspecified)	-	-	-	-7	-
O=C(O)CCC(=O)N1CCN(c2nc3ccccc3s2)CC1	-	-	-	-	20
CCOc1cc(CNn2cnnc2SCC(=O)NC(C)(C)C)ccc1OCC(=O)NC(C)(C)C	-	-	-	-	-
Cc1ccc(S(=O)(=O)N2CCC(C(=O)NCCCN3CCOCC3)CC2)cc1C	-	-	-	-	-
CCOC(=O)c1c(-c2cccc(C)c2)csc1NC(=O)C1CC=CCC1C(=O)O (stereo unspecified)	-	-	-	-6	-
Cc1cccc(C)c1NC(=O)C(C)Sc1nnc(C)n1CC1CCCO1 (stereo unspecified)	-	-	-	-	-
N#Cc1ncc(-c2ccc3c(c2)OCCOCCOCCOCCOCCO3)nc1C#N	-	-	-	-6	-
O=S(=O)(c1cccs1)N1CCN(c2ccnc3cc(Cl)ccc23)CC1	-	-	-	-	11
CCCC(C)c1nnc(NC(=O)C2CC(=O)N(CCc3ccc(F)cc3)C2)s1 (stereo unspecified)	-	-	-	-	-
